Measurements from ChEMBL document CHEMBL3102842, “Direct synthesis of C3-mono-functionalized oxindoles from N-unprotected 2-oxindole and their antileishmanial activity” (Bioorg Med Chem, 2014).
≈ marks a conversion by molar mass, not a printed value.

Legend:
Leishmania infantum [1] = test: Antileishmanial activity against Leishmania infantum zymodeme MON-1 axenic amastigotes assessed as parasite survival after 48 hrs; assay type: functional, organism-based; details: zymodeme MON-1, 48 h
In short: (§1)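 Axenic amastigotes grown cell-free at 37 °C, 5% CO2 in MAA/20 (modified medium 199 with Hank's salts, tryptocasein, glucose, glutamine, NaHCO3, hemin, 25 mM HEPES, pH 6.5, 20% heat-inactivated FBS). Compounds in DMSO (≤1% v/v) at 10–100 µg/mL, 37 °C. Viability read after TO-PRO-3 staining (10 min, room temperature) by ImageStream imaging cytometry, ≥10,000 events per sample.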

Leishmania infantum [2] = test: Antileishmanial activity against Leishmania infantum zymodeme MON-1 axenic amastigotes assessed as parasite survival after 24 hrs; assay type: functional, organism-based; details: zymodeme MON-1, 24 h; in short: as §1
Leishmania infantum [3] = test: Antileishmanial activity against Leishmania infantum zymodeme MON-1 promastigotes assessed as parasite survival after 48 hrs; assay type: functional, organism-based; details: zymodeme MON-1, 48 h
In short: (§2)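 Log-phase promastigotes from 26 °C Schneider's Drosophila medium with 10% heat-inactivated FCS, pH 7.2, adjusted to 5×10^6 parasites/mL. Compounds in DMSO (≤1% v/v) at 10–100 µg/mL, incubated at 26 °C. Surviving promastigotes counted in a Neubauer chamber and compared with drug-free controls.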

[4] = Therapeutic index, ratio of TC50 for mouse RAW264.7 cells to EC50 for Leishmania infantum zymodeme MON-1 axenic amastigotes; details: read-out: TI
In short: (§3)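 Index calculated as TC50 on RAW 264.7 macrophages (MTT assay) divided by EC50 on L. infantum promastigotes or axenic amastigotes, using the same incubation time (24 or 48 h) for both.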

[5] = Therapeutic index, ratio of TC50 for mouse RAW264.7 cells to EC50 for Leishmania infantum zymodeme MON-1 promastigotes after 24 hrs; details: read-out: TI; in short: as §3
[6] = Therapeutic index, ratio of TC50 for mouse RAW264.7 cells to EC50 for Leishmania infantum zymodeme MON-1 axenic amastigotes after 48 hrs; details: read-out: TI; in short: as §3
Leishmania infantum [7] = test: Antileishmanial activity against Leishmania infantum zymodeme MON-1 promastigotes assessed as parasite survival after 24 hrs; assay type: functional, organism-based; details: zymodeme MON-1, 24 h; in short: as §2
[8] = Cytotoxicity against mouse RAW264.7 cells after 48 hrs by MTT assay; assay type: cell-based; details: read-out: TC50
In short: (§4)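 RAW 264.7 cells in RPMI 1640 with L-glutamine, 10% FBS and penicillin/streptomycin, seeded at 1×10^5 cells/well and left to adhere overnight at 37 °C, 5% CO2. Compounds at 10, 50 and 100 µg/mL, 37 °C. MTT (5 mg/mL) added for 4 h, formazan dissolved in DMSO, A540 read. Survival expressed as percent of untreated control, in triplicate. TC50 taken as the 50% macrophage-death concentration.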

[9] = Cytotoxicity against mouse RAW264.7 cells after 24 hrs by MTT assay; assay type: cell-based; details: read-out: TC50; in short: as §4
[10] = Therapeutic index, ratio of TC50 for mouse RAW264.7 cells to EC50 for Leishmania infantum zymodeme MON-1 promastigotes after 48 hrs; details: read-out: TI; in short: as §3
Leishmania infantum [11] = test: Antileishmanial activity against Leishmania infantum zymodeme MON-1 promastigotes assessed as parasite survival at 10 to 100 ug/ml after 48 hrs; assay type: functional; in short: as §2

| SMILES | EC50 (Leishmania infantum [1]) [µg/mL] | EC95 (Leishmania infantum [1]) [µg/mL] | EC50 (Leishmania infantum [2]) [µg/mL] | EC95 (Leishmania infantum [2]) [µg/mL] | EC50 (Leishmania infantum [3]) [µg/mL] | EC95 (Leishmania infantum [3]) [µg/mL] | selectivity ratio [4] | selectivity ratio at 24 h [5] | selectivity ratio at 48 h [6] | EC50 (Leishmania infantum [7]) [µg/mL] | EC95 (Leishmania infantum [7]) [µg/mL] | CC50 at 48 h [8] [µg/mL] | CC50 at 24 h [9] [µg/mL] | selectivity ratio at 48 h [10] | Activity (Leishmania infantum [11]) [%] |
| --- | --- | --- | --- | --- | --- | --- | --- | --- | --- | --- | --- | --- | --- | --- | --- |
| O=C(C[C@@H](c1ccccc1)[C@H]1C(=O)Nc2ccccc21)c1ccccc1 (relative stereo) | 5.9 (≈ 17.3 µM) | 69.4 (≈ 203 µM) | 15.3 (≈ 44.8 µM) | 75.6 (≈ 221 µM) | 6.3 (≈ 18.5 µM) | 72.1 (≈ 211 µM) | 4.7 | 4.4 | 11.2 | 16.2 (≈ 47.5 µM) | 77.8 (≈ 228 µM) | 66.6 (≈ 195 µM) | 71.6 (≈ 210 µM) | 10.6 |  |
| C[C@@H]1[C@H](O)[C@@H](C)/C=C/C=C/C=C/C=C/C=C/C=C/C=C/[C@H](O[C@@H]2O[C@H](C)[C@@H](O)[C@H](N)[C@@H]2O)C[C@@H]2O[C@](O)(C[C@@H](O)C[C@@H](O)[C@H](O)CC[C@@H](O)C[C@@H](O)CC(=O)O[C@H]1C)C[C@H](O)[C@H]2C(=O)O [AMPHOTERICIN B] | 0.4 (≈ 0.433 µM) | 3.4 (≈ 3.68 µM) | 0.5 (≈ 0.541 µM) | 3.9 (≈ 4.22 µM) | 0.4 (≈ 0.433 µM) | 3.9 (≈ 4.22 µM) | 39.1 | 35.1 | 8.2 | 0.55 (≈ 0.595 µM) | 3.9 (≈ 4.22 µM) | 3.1 (≈ 3.35 µM) | 19.6 (≈ 21.2 µM) | 8.2 |  |
| Cc1ccc([C@H](CC(=O)c2ccccc2)[C@H]2C(=O)Nc3ccccc32)cc1 (relative stereo) | 48.4 (≈ 136 µM) | 94.3 (≈ 265 µM) | 60.1 (≈ 169 µM) | 99.5 (≈ 280 µM) | 51.6 (≈ 145 µM) | 96 (≈ 270 µM) | 1.6 | 1.5 | 1.3 | 62 (≈ 174 µM) | 111 (≈ 312 µM) | 67.6 (≈ 190 µM) | 93.3 (≈ 262 µM) | 1.3 |  |
| COc1ccc([C@@H]2CC(=O)C[C@@H](c3ccc(OC)cc3)C23C(=O)Nc2ccccc23)cc1 | 15.1 (≈ 35.3 µM) | 74.8 (≈ 175 µM) | 21 (≈ 49.1 µM) | 79.3 (≈ 185 µM) | 16.2 (≈ 37.9 µM) | 75.2 (≈ 176 µM) | 3.8 | 3.3 | 3.4 | 23.9 (≈ 55.9 µM) | 82.4 (≈ 193 µM) | 51 (≈ 119 µM) | 80.5 (≈ 188 µM) | 3.1 | >74 |
| O=C1C[C@@H](c2ccccc2)C2(C(=O)Nc3ccccc32)[C@H](c2ccccc2)C1 | 5.7 (≈ 15.5 µM) | 74.1 (≈ 202 µM) | 28.5 (≈ 77.6 µM) | 78.3 (≈ 213 µM) | 6.9 (≈ 18.8 µM) | 73.2 (≈ 199 µM) | 3.1 | 2.9 | 11.4 | 29.8 (≈ 81.1 µM) | 86.1 (≈ 234 µM) | 65.2 (≈ 177 µM) | 88.8 (≈ 242 µM) | 9.4 | >74 |
| COc1ccc([C@H](CC(=O)c2ccccc2)[C@H]2C(=O)Nc3ccccc32)cc1 (relative stereo) | 13.1 (≈ 35.3 µM) | 71.2 (≈ 192 µM) | 24.2 (≈ 65.2 µM) | 75.4 (≈ 203 µM) | 14.2 (≈ 38.2 µM) | 74 (≈ 199 µM) | 1.7 | 1.3 | 2.7 | 29.7 (≈ 80 µM) | 78.5 (≈ 211 µM) | 35.4 (≈ 95.3 µM) | 41 (≈ 110 µM) | 2.5 |  |
| O=C(/C=C/c1ccccc1)c1ccccc1 [CHALCONE] | 1.3 (≈ 6.24 µM) | 69.9 (≈ 336 µM) | 5.1 (≈ 24.5 µM) | 79.5 (≈ 382 µM) | 1.5 (≈ 7.2 µM) | 71.1 (≈ 341 µM) | 5.5 | 4.9 | 23.7 | 5.7 (≈ 27.4 µM) | 83.5 (≈ 401 µM) | 30.7 (≈ 147 µM) | 28.1 (≈ 135 µM) | 20.1 |  |
| O=C1Cc2ccccc2N1 [OXINDOLE] | 69.5 (≈ 522 µM) | 136 (≈ 1020 µM) | 199 (≈ 1490 µM) | 430 (≈ 3230 µM) | 72.4 (≈ 544 µM) | 146 (≈ 1100 µM) | 0.6 | 0.5 | 2.2 | 232 (≈ 1750 µM) | 447 (≈ 3360 µM) | 154 (≈ 1160 µM) | 126 (≈ 945 µM) | 2.1 |  |
| O=C(CC(c1ccc(Cl)cc1)C1C(=O)Nc2ccccc21)c1ccccc1 (configuration not stated) | 10.1 (≈ 26.9 µM) | 70.2 (≈ 187 µM) | 18.5 (≈ 49.2 µM) | 74 (≈ 197 µM) | 11.5 (≈ 30.6 µM) | 73.6 (≈ 196 µM) | 2 | 1.8 | 3.5 | 19.7 (≈ 52.4 µM) | 76.5 (≈ 204 µM) | 35 (≈ 93.1 µM) | 36.9 (≈ 98.2 µM) | 3 |  |
| Cc1ccc([C@@H]2CC(=O)C[C@@H](c3ccc(C)cc3)C23C(=O)Nc2ccccc23)cc1 | 1.9 (≈ 4.8 µM) | 69.9 (≈ 177 µM) | 5.9 (≈ 14.9 µM) | 69.4 (≈ 175 µM) | 2 (≈ 5.06 µM) | 71.4 (≈ 181 µM) | 10.6 | 10.2 | 20.3 | 6.1 (≈ 15.4 µM) | 72.1 (≈ 182 µM) | 38.6 (≈ 97.6 µM) | 62.8 (≈ 159 µM) | 18.7 | >74 |
| O=C(CC(c1cccc(Cl)c1)C1C(=O)Nc2ccccc21)c1ccccc1 (configuration not stated) | 12.5 (≈ 33.3 µM) | 71.5 (≈ 190 µM) | 30.5 (≈ 81.1 µM) | 80.2 (≈ 213 µM) | 13.2 (≈ 35.1 µM) | 74 (≈ 197 µM) | 6.3 | 6.1 | 9.3 | 31.6 (≈ 84.1 µM) | 85.5 (≈ 227 µM) | 116 (≈ 309 µM) | 193 (≈ 514 µM) | 8.8 |  |
| O=C1C[C@@H](c2ccc(Cl)cc2)C2(C(=O)Nc3ccccc32)[C@H](c2ccc(Cl)cc2)C1 | 4.9 (≈ 11.2 µM) | 69.9 (≈ 160 µM) | 21 (≈ 48.1 µM) | 75.2 (≈ 172 µM) | 5.1 (≈ 11.7 µM) | 72.1 (≈ 165 µM) | 2.1 | 1.8 | 4.4 | 23.4 (≈ 53.6 µM) | 77.1 (≈ 177 µM) | 21.3 (≈ 48.8 µM) | 44 (≈ 101 µM) | 4.2 | >74 |
